In ChEMBL document CHEMBL4699415, “Synthesis and anti-HBV activity of carbocyclic nucleoside hybrids with salient features of entecavir and aristeromycin” (RSC Med Chem, 2020):

Experiments:
[1] = tested on: Hepatitis B virus; assay: Antiviral activity against Hepatitis B virus infected in human HepG2.2.15.7 assessed as reduction in HBV DNA level incubated for 9 days media replaced every 3 days once with test compound by RT-PCR analysis; type: functional, organism-based
Outline: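 HepG2.2.15.7 cells, 1 × 10^4 per well, settled 24 h before exposure to a range of concentrations; drug-containing medium renewed every three days. At day nine, supernatant HBV DNA quantified by real-time PCR. IC50 is the concentration giving 50% inhibition of supernatant HBV DNA.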

[2] = Cytotoxicity against human HepG2.2.15.7 cells assessed as reduction in cell viability; type: cell-based
Outline: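 HepG2.2.15.7 cells, 1 × 10^4 per well, seeded 24 h, then kept nine days with graded concentrations, medium with drug renewed every three days. Viability read by tetrazolium dye method. CC50 is the concentration reducing viable cells by 50%.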

Compound	IC50 [1]	CC50 [2]
C=C1[C@@H](n2ccc3c(N)ncnc32)[C@H](O)[C@H](O)[C@@]1(C)CO	> 100 µM	> 100 µM
C=Cc1cn([C@@H]2C(=C)[C@](C)(CO)[C@@H](O)[C@H]2O)c2ncnc(N)c12	> 100 µM	> 100 µM
C=C1[C@@H](n2cc(Br)c3c(N)ncnc32)[C@H](O)[C@H](O)[C@@]1(C)CO	8.3 µM	> 100 µM
C=C1[C@@H](n2cc(F)c3c(N)ncnc32)[C@H](O)[C@H](O)[C@@]1(C)CO	> 100 µM	> 100 µM
C#Cc1cn([C@@H]2C(=C)[C@](C)(CO)[C@@H](O)[C@H]2O)c2ncnc(N)c12	6.3 µM	> 100 µM
C=C1[C@@H](n2cc(Cl)c3c(N)ncnc32)[C@H](O)[C@H](O)[C@@]1(C)CO	22.9 µM	> 100 µM
C=C1[C@@H](n2cc(I)c3c(N)ncnc32)[C@H](O)[C@H](O)[C@@]1(C)CO	3.4 µM	87.5 µM
Nc1ncnc2c1ncn2[C@@H]1C[C@H](CO)[C@@H](O)[C@H]1O [ARISTEROMYCIN]	> 3 µM	> 3 µM
C=C1[C@H](CO)[C@@H](O)C[C@@H]1n1cnc2c(=O)[nH]c(N)nc21 [ENTECAVIR]	0.00018 µM	> 0.1 µM
